Screening data deposited in PubChem BioAssay by The Scripps Research Institute Molecular Screening Center.
core dimer inh – HCV core protein dimerization inhibition. inhibition, % at 5 µM. AID 1899. TR-FRET GST/Flag-core106 dimerization, 1536-well. 300,000 compounds, 0.33% hits;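 active means inhibition above the mean of all tested compounds plus 3 SD, set per screening campaign, cut at about 45% in these data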
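Assay system: tagged HCV core106 pair (GST and Flag); medium: KF-containing HEPES buffer, pH 7.45, DTT, CHAPS, BSA; also added: Eu donor and XL665 acceptor anti-tag antibodies; dosing: 5 µM single dose; timing: compound-protein-antibody incubation 4 h at 22.5 °C; signal: TR-FRET 671 and 617 nm emission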
HCV NS3 hel inh – HCV NS3 helicase inhibition; AID 1800; 290,000 compounds, 0.56% hits; NS3 helicase DNA unwinding, Cy5 molecular beacon fluorescence; inhibition, % at 10.9 µM;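 active means inhibition above the mean of all tested compounds plus 3 SD, set per campaign, cut at about 35% in these data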;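 further: 0% = DMSO wells and 100% = thioflavine S control wells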
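Test system: hepatitis C virus NS3 helicase domain fragment enzyme. Also added: annealed dual-labelled DNA beacon duplex, ATP-started. Timing: 60 min unwinding reaction at 25 °C after ATP addition. Technique: Cy5 fluorescence. Measure: % inhibition of unwinding.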
PP1 inh – PP1-alpha (human) inhibition in PP5 counter-screen. P62136. purified PP1alpha, OMFP fluorescence. inhibition, % at 6.7 µM. 320,000 compounds, 0.9% hits;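 active means inhibition above the mean inhibition of all tested compounds plus 3 SD, computed separately for each screening campaign, cut at about 15% in these data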
Target sequence (P62136 whole entry, looked up): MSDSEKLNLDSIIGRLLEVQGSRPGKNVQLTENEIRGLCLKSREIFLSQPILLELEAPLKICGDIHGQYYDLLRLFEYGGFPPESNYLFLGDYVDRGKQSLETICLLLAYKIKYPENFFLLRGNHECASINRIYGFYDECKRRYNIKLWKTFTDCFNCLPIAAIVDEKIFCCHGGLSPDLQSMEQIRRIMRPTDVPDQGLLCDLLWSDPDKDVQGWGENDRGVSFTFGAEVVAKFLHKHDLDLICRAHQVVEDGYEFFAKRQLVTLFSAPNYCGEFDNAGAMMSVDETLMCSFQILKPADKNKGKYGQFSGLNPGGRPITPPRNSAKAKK
ZTA DNA inh – ZTA (EBV) inhibition in EBNA-1 counter-screen; ZTA-DNA binding, fluorescence polarization; inhibition, % at 11 µM; 320,000 compounds, 0.15% hits; AID 2234; in the data active means inhibition above about 33%
Target sequence (P03206 whole entry, looked up): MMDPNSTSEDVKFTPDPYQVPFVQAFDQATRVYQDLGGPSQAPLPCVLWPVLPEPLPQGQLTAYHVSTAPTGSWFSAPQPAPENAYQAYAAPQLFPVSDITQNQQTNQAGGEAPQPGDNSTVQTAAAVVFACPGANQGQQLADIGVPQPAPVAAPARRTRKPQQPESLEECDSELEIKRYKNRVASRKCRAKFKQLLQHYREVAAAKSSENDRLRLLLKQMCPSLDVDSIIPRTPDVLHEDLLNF
EBNA-1 inh – blocks EBNA-1 binding to DNA | EBNA-1 DNA binding, fluorescence polarization | inhibition, % at 14.8 µM | 300,000 compounds, 0.34% hits; in the data active means inhibition above about 28%
NS3 helicase cf – confirmation of Hepatitis C virus NS3 helicase inhibitors; shares compounds with HCV NS3 hel inh; NS3 helicase DNA unwinding, Cy5 molecular beacon fluorescence; inhibition, % at 10.9 µM; 1,600 compounds, 31% hits; AID 1943;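 active means inhibition above the mean of all tested compounds plus 3 SD, cutoff set per campaign, cut at about 36% in these data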
FID counter trip – intercalator displacement, NS3 helicase counter-screen. AID 1945. 1,600 compounds, 4% hits. DNA fluorescent intercalator displacement, fluorescence. shares compounds with HCV NS3 hel inh. inhibition, % at 7.9 µM; in the data active means inhibition above about 37%;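 further: 0% = vehicle and 100% = reference compound; higher means more displacement of ethidium bromide from the DNA hairpin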
FID counter DR – displaces fluorescent intercalator from DNA, HCV helicase counter-screen; fluorescent intercalator displacement from DNA, fluorescence; shares compounds with HCV NS3 hel inh; 120 tested, under 10 active; IC50, µM; call rule not given here
Numbers without * were called inactive; / = not tested or not shown. This is a sample that favours compounds with a hit; in the whole collection about 1.9% have one here.

SMILES | core dimer inh | HCV NS3 hel inh | PP1 inh | ZTA DNA inh | EBNA-1 inh | NS3 helicase cf | FID counter trip | others
COC(=O)c1sc(NC(=O)CSc2n[nH]c(N)n2)c(C(=O)OC)c1C | 8 | -6 | -7 | -1 | -4 | / | /
Cc1cc(SCC(=O)N2CCN(C(=O)c3ccco3)CC2)c(C)cc1Br | / | / | 2 | -12 | / | / | /
O=[N+]([O-])c1ccc(N2CCN(S(=O)(=O)c3ccc4ccccc4c3)CC2)cc1NCC1CCCO1 (stereo not given) | 25 | 53* | 6 | 0 | 0 | 6 | -7
Cc1cc(Br)ccc1NC(=O)CN1C(=S)NC(C)(C)CC1C (stereo not given) | -2 | 2 | 1 | -4 | -4 | / | /
COc1cc(/C=C2/C(=O)NN(c3ccc(F)cc3)C2=O)cc(Cl)c1O | -4 | 36* | 1 | -13 | -14 | 34 | 7
COc1ccc(OC)c(C2C(C(=O)c3cc4ccccc4o3)=C(O)C(=O)N2c2cc(C)on2)c1 (stereo not given) | 15 | 37* | 21* | -18 | -5 | 80* | -6 | FID counter DR=>79
O=C1OC(c2cccs2)=N/C1=C\c1ccc(-c2ccccc2Cl)o1 | / | 71* | / | / | / | 48* | 1
O=C(N/N=C/c1cc(Br)cc(Cl)c1O)c1ccc2c(c1)OCO2 | 1 | / | 4 | 1 | -4 | / | /
COc1ccc(C2C(C(=O)c3ccc(C)o3)=C(O)C(=O)N2c2cc(C)on2)cc1OC (stereo not given) | 5 | 13 | -3 | 12 | 7 | / | /
COc1ccc(OC)c(C2NC(=O)N(C)C(C)=C2C(=O)OCc2ccccc2)c1 (stereo not given) | -2 | -2 | 2 | -11 | -16 | / | /
CC(=O)Oc1cc2c3c(c1)/C(=C1/SC(=S)NC1=O)C(=O)N3C(C)(C)C=C2C | 9 | 53* | 9 | 12 | 7 | 80* | 28
CC(C)CSc1oc(-c2ccco2)nc1S(=O)(=O)c1ccccc1 | 9 | 40* | -4 | 7 | 7 | -23 | -27
CC1CCc2c(sc(NC(=O)CSc3nnc(-c4ccccc4)o3)c2C#N)C1 (stereo not given) | 1 | 47* | 1 | 8 | -4 | 1 | 6
COc1ccc(-c2nc(SC(C)C(=O)NCC3CCCO3)n[nH]2)cc1 (stereo not given) | 2 | / | 4 | 0 | 9 | / | /
C/C(CC(=O)Nc1ccc(Cl)c(C(F)(F)F)c1)=N\NC(=O)c1ccccc1O | -4 | 41* | 3 | 16 | 3 | 4 | 13
CCOC(=O)c1c(-c2ccc(C)cc2)csc1NC(=O)C1CC=CCC1C(=O)O (stereo not given) | 18 | 43* | 0 | 10 | -1 | 74* | -16
C(=C\c1ccccc1)/C=N/Nc1ccc2nncn2n1 | -7 | 44* | -7 | -7 | -4 | -14 | -19
O=C(O)c1[nH]c2ccccc2c1C(c1ccccc1)c1c(C(=O)O)[nH]c2ccccc12 | 4 | -31 | 6 | -3 | 0 | / | /
O=C(O)c1[nH]c2ccccc2c1C(c1cc(Cl)cc([N+](=O)[O-])c1O)c1c(C(=O)O)[nH]c2ccccc12 | -9 | -31 | 15* | 11 | -3 | / | /
COC(=O)c1sc(N2C(=O)C(O)=C(C(=O)c3ccc(C)o3)C2c2cc(OC)ccc2OC)nc1C (stereo not given) | 3 | 54* | 13 | 6 | 3 | 93* | -20 | FID counter DR=>79
COc1ccc(C(C[N+](=O)[O-])c2c(C)cc3ccccn23)cc1 (stereo not given) | 42 | 2 | 14 | -6 | -7 | / | /
Cc1cc(C)n(-c2ccc(C(=O)OCC(=O)c3ccc(Br)s3)cc2)n1 | 27 | 50* | 12 | 8 | 4 | -4 | -5
O=C(CSc1ncnc2c1oc1ccccc12)Nc1nccs1 | -1 | -1 | 4 | -5 | -1 | / | /
COc1ccccc1-n1c(SCC(=O)NC(C)(C)C)nc(O)cc1=O | 8 | 36* | 1 | -1 | 0 | -18 | 3
CCCN(CCC)C(=O)c1cc(S(=O)(=O)N2CCCCC2)c[nH]1 | 2 | 7 | 0 | 0 | 8 | / | /
SMILES | core dimer inh | HCV NS3 hel inh | PP1 inh | ZTA DNA inh | EBNA-1 inh | NS3 helicase cf | FID counter trip | others
Cc1ccc(NC(=O)C2CC(=O)N(Cc3ccco3)C2)cc1 (stereo not given) | -2 | -1 | -4 | -5 | 2 | / | /
COc1ccc(Cc2nnc(NC(=O)c3ccc(F)cc3)s2)cc1OC | -9 | 47* | 6 | -29 | -9 | -12 | -4
Oc1c(Br)cc(Cl)cc1C=Nc1ccc(N2CCOCC2)cc1 | -4 | 43* | 1 | 12 | 2 | 13 | 13
O=C(CSc1nnc(-c2ccco2)n1Cc1ccccc1)c1ccc(F)cc1 | 4 | 39* | 1 | 5 | -8 | 74* | -2
CCCCCOC(=O)c1[nH]c2c(c1C)C(=O)CC(c1ccco1)C2 (stereo not given) | 17 | 41* | -8 | 2 | -5 | 17 | 0
Cc1cc(-c2n[nH]c(=S)n2/N=C/c2ccc(Br)s2)n[nH]1 | -2 | 7 | 3 | -1 | -3 | / | /
CCOC(=O)Cc1csc(N/N=C\c2ccc(N(C)C)cc2)n1 | 18 | 50* | 3 | -9 | -5 | -16 | 2
CC(C)Oc1ccc(C(=O)OCC(=O)N2CCCc3ccccc32)cc1 | 3 | / | 1 | 3 | -4 | / | /
CCCc1cc(=O)oc2cc(C)cc(OC(C)C(=O)NCC3CCC(C(=O)O)CC3)c12 (stereo not given) | -5 | 38* | 2 | 4 | -6 | -19 | -12
CSc1ccc(C(=O)C2CCCN(C(=O)c3ccc4c(c3)no[n+]4[O-])C2)cc1 (stereo not given) | 1 | -8 | 1 | -1 | 6 | / | /
Cc1cccc(/C=N/NC(=O)c2ccc(NC(=O)c3ccc(F)cc3)cc2)n1 | -1 | -16 | 1 | 4 | 7 | / | /
Cn1cccc1Cc1nnc(SCC(=O)NCc2ccco2)n1CCc1ccccc1 | 6 | 36* | 0 | -11 | 3 | -21 | -34
CCn1cc(CNC(=O)C2CCC(=O)N(Cc3ccc(Cl)cc3)C2)cn1 (stereo not given) | 1 | 6 | -2 | 4 | 9 | / | /
Cc1ccc(S(=O)(=O)Nc2ccc(Br)cc2/C=N/n2cnnc2)cc1 | 2 | 36* | 4 | 16 | -3 | 38* | -8
Cc1ccc(C)c(NC(=O)c2cc(C)nc3ccccc23)c1 | -5 | 55* | -1 | -3 | -3 | -2 | 0
